Reference: article PMC4654616 (ACS chemical biology, 2015)
Like-named read-outs stand apart in the source and are kept apart here.

Tests used:
uPAR•uPAATF interaction [1] = molecular target: T1, uPAR•uPAATF interaction (Homo sapiens, UniProt Q03405); experiment: Microtiter-based ELISA for uPAR•uPAATF; type: binding
Outline: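 Wells were coated with uPA_ATF (2 µg·mL⁻¹ in PBS, 2 h, 4 °C) and blocked 1 h at room temperature. Purified uPAR lacking the GPI anchor (75 nM, PBS with 0.025% Triton X-100) was added with test compound for 30 min. Compound was screened at 50 µM or titrated 100 to 0.4 µM, with 1% DMSO final. After washing, bound uPAR was detected by biotinylated anti-uPAR antibody (1 h), streptavidin-HRP (20 min) and TMB/H₂O₂ with H₂SO₄ stop; n = 2.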

uPAR [2] = molecular target: T2, uPAR (Homo sapiens, UniProt Q03405); experiment: Fluorescence polarization, displacement of AE147-FAM peptide from uPAR; type: binding
Outline: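 Test compound was serially diluted in DMSO, then in PBS with 0.01% Triton X-100 (final 100 µM to 0.046 µM). It was preincubated at least 15 min with uPAR before AE147-FAM peptide was added. Final levels were 320 nM uPAR, 100 nM peptide and 2% DMSO. Polarization was read at ex 485/em 530 nm in duplicate. Peptide-only and uPAR + peptide controls were run in quadruplicate.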

[3] = test system: Rac1 activation in MDA-MB-231 cells; experiment: Rac1 pull-down assay; type: cell-based, human
MDA-MB-231 cells [4] = experiment: Boyden Matrigel invasion chamber assay; type: cell-based; conditions: Homo sapiens, MDA-MB-231, 16 h, read-out: IC50 for MDA-MB-231 cell invasion
Outline: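 MDA-MB-231 cells were serum-starved 4 h. Matrigel inserts had fibronectin (30 ng µl⁻¹) coated on the underside overnight at 4 °C and were equilibrated 2 h in serum-free medium. The upper chamber received 5 × 10⁴ cells in 0.1% FBS medium with test compound or 1% DMSO. The lower chamber held 10% FBS medium with the same compound. After 16 h at 37 °C, invaded cells were methanol-fixed, hematoxylin-stained and counted in ten 200× fields; n = 3.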

uPAR•uPAATF interaction [5] = molecular target: T1, uPAR•uPAATF interaction; type: binding
MDA-MB-231 cells [6] = experiment: MTT cell viability assay; type: cell-based, human; conditions: MDA-MB-231, 100 µM
Outline: (§1)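 MDA-MB-231 cells were grown in DMEM with 10% FBS and 1% penicillin/streptomycin at 37 °C, 5% CO₂. Cells (10⁴/well) were plated overnight, then treated 3 days with test compound or DMSO control. MTT (20 µl of 5 mg/ml) was added for 2 h at 37 °C. Viable cells were quantified by absorbance at 570 nm with 630 nm reference.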

MTT cell viability assay = type: cell-based, human; conditions: human, MDA-MB-231 cells
Outline: as §1

uPAR [7] = molecular target: T2, uPAR; experiment: Saturation transfer difference; type: binding; conditions: 438 µM 7, uPAR 50 fold less
uPAR [8] = molecular target: T2, uPAR; experiment: Isothermal titration calorimetry of 7 against purified uPAR; type: binding
[9] = molecular target: uPAR•uPA binding on HEK-293-uPAR cells (Homo sapiens, UniProt Q03405); experiment: FACS analysis of FITC-conjugated uPA binding to HEK-293-uPAR cells; type: cell-based; conditions: read-out: inhibition of uPA-FITC binding to uPAR (FACS)
[10] = molecular target: VTN•uPAR•uPAATF interaction (Homo sapiens, UniProt Q03405); experiment: Microtiter-based ELISA for uPAR•VTN; type: binding
Outline: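 Full-length VTN (5 µg·mL⁻¹, carbonate buffer pH 9.6) was coated 12 h at 4 °C, then blocked 1 h at room temperature. Wells received 120 nM uPAR•uPA_ATF complex in PBS with 0.01% Triton X-100 plus test compound for 60 min. Compound was screened at 50 µM or titrated 100 to 0.4 µM, with 1% DMSO final. Bound uPAR was detected by biotinylated anti-uPAR antibody (1 h), streptavidin-HRP (20 min) and TMB/H₂O₂ with H₂SO₄ stop; n = 2.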

[11] = test system: FAK phosphorylation in MDA-MB-231 cells; experiment: Western blot for phospho-FAK; type: cell-based, human
Outline: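 MDA-MB-231 lysates were made in RIPA buffer with protease and phosphatase inhibitors. Thirty micrograms of protein were resolved on 10% SDS-PAGE and transferred to nitrocellulose. Blots were probed overnight at 4 °C for total FAK, phospho-FAK (Y397) or actin. Dye-conjugated anti-mouse or anti-rabbit secondaries were detected by infrared fluorescence imaging.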

T2 sequence (Q03405 23-305 limits assumed): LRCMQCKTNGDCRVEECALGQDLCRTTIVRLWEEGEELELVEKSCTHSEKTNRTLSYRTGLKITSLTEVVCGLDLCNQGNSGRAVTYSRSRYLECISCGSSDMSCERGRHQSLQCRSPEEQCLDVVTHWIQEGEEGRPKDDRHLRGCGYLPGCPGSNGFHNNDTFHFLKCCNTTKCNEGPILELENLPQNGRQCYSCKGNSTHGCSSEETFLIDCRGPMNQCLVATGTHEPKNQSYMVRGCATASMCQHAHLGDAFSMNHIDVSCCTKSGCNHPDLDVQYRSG
T1 sequence (Q03405 23-305 limits assumed): as above
Sequence of VTN•uPAR•uPAATF interaction (Q03405 23-305 limits assumed): as above
Sequence of uPAR•uPA binding on HEK-293-uPAR cells (Q03405 23-305 limits assumed): as above

| IC50 (uPAR•uPAATF interaction [1]) [µM] | Ki (uPAR [2]) [µM] | IC50 (MDA-MB-231 cells [4]) [µM] | IC50 (uPAR•uPAATF interaction [5]) [µM] | IC50 (uPAR•uPAATF interaction [1]; IC50 for inhibition of uPAR•uPAATF interaction (ELISA), 75 nM uPAR, immobilized uPAATF) [µM] | direct binding to uPAR (STD-NMR and ITC) (uPAR [7]) | Kd (uPAR [8]) [µM] | enthalpy (ΔH) (ITC) (uPAR [8]; 25 °C) [kcal/mol] | entropy (ΔS) (ITC) (uPAR [8]; 25 °C) [kcal/mol] | inhibition at 100 µM [9] [%] | IC50 [10] [µM] | SMILES | Rac1 activation [3] | cytotoxicity (MDA-MB-231 cells [6]) | viability at 3 days, 100 µM (MTT cell viability assay) [%] | FAK phosphorylation at Y397 [11] |
| --- | --- | --- | --- | --- | --- | --- | --- | --- | --- | --- | --- | --- | --- | --- | --- |
| 58 | 4.2 | – | – | – | – | – | – | – | – | – | CCCCCCOc1cccc(N2C(=O)C(O)=C(C(=O)c3ccccc3)C2c2ccc(CC)cc2)c1 (stereo not drawn) [Compound 1, 4-benzoyl-5-(4-ethylphenyl)-1-(3-(hexyloxy)phenyl)-3-hydroxy-1H-pyrrol-2(5H)-one] | – | – | – | – |
| – | – | 35 | 12.9 | 18 | binds directly to uPAR | 17.2 | -6.4 | 0.01 | ~40 | 32.8 | Cc1ccc(N2C(=O)C(O)=C(C(=O)c3ccc(Cl)cc3)C2c2cccc(F)c2)cc1Br (stereo not drawn) [Compound 7, 1-(3-bromo-4-methylphenyl)-4-(4-chlorobenzoyl)-5-(3-fluorophenyl)-3-hydroxy-1H-pyrrol-2(5H)-one] | inhibited Rac1 activation in a concentration-dependent manner | not cytotoxic | > 80 | significantly inhibited |
